Assay results as given in ChEMBL document CHEMBL2413001, “Exploring pyrimidine-substituted curcumin analogues: design, synthesis and effects on EGFR signaling” (Bioorg Med Chem, 2013).
Values belong to the compound of their own block, whether it stands above or below them. Active and inactive are the calls of the source. No cut-off for these calls is given here.

Assays:
HCT-116 [1] = assay: Induction of apoptosis in human HCT116 cells assessed as ratio of Bax to Bcl-2 expression at 20 uM after 72 hrs by Western blot analysis relative to control; format: functional
Procedure, shortened: (§1)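 HCT116 only, seeded at 8 × 10⁴ cells/ml in 15 cm dishes for 24 h, then treated for 72 h at 20 µM or at 5, 10 and 20 µM. Lysed in Triton lysis buffer (pH 7.5) with inhibitors, sonicated, and protein assayed by BCA. Western blots were developed by ECL. Band intensities were normalized to β-actin, as means of three independent experiments; the Bax/Bcl-2 ratio was expressed relative to untreated control.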

HCT-116 [2] = assay: Induction of apoptosis in human HCT116 cells assessed as increase in Bax expression at 20 uM after 72 hrs by Western blot analysis; format: functional, cell-based; procedure, shortened: as §1
HCT-116 [3] = assay: Induction of apoptosis in human HCT116 cells assessed as reduction in Bcl-2 expression at 20 uM after 72 hrs by Western blot analysis; format: functional, cell-based; procedure, shortened: as §1
HCT-116 [4] = assay: Induction of apoptosis in human HCT116 cells assessed as effect on HSP-70 expression at 20 uM after 72 hrs by Western blot analysis; format: functional, cell-based; procedure, shortened: as §1
HCT-116 [5] = assay: Induction of apoptosis in human HCT116 cells assessed as effect on HSP-90 expression at 20 uM after 72 hrs by Western blot analysis; format: functional, cell-based; procedure, shortened: as §1
HCT-116 [6] = assay: Induction of apoptosis in human HCT116 cells assessed as PARP cleavage at 20 uM after 72 hrs by Western blot analysis; format: functional, cell-based; procedure, shortened: as §1
HCT-116 [7] = assay: Induction of apoptosis in human HCT116 cells assessed as caspase-3 activation at 20 uM after 72 hrs by Western blot analysis; format: functional, cell-based; procedure, shortened: as §1
[8] = biological target: Epidermal growth factor receptor (Homo sapiens) (UniProt P00533); assay: Inhibition of EGFR signaling in human HCT116 cells assessed as effect on CDK2 expression at 20 uM after 24 hrs by Western blot analysis; format: cell-based; details: HCT-116
Sequence of Epidermal growth factor receptor (Homo sapiens) (P00533 whole entry): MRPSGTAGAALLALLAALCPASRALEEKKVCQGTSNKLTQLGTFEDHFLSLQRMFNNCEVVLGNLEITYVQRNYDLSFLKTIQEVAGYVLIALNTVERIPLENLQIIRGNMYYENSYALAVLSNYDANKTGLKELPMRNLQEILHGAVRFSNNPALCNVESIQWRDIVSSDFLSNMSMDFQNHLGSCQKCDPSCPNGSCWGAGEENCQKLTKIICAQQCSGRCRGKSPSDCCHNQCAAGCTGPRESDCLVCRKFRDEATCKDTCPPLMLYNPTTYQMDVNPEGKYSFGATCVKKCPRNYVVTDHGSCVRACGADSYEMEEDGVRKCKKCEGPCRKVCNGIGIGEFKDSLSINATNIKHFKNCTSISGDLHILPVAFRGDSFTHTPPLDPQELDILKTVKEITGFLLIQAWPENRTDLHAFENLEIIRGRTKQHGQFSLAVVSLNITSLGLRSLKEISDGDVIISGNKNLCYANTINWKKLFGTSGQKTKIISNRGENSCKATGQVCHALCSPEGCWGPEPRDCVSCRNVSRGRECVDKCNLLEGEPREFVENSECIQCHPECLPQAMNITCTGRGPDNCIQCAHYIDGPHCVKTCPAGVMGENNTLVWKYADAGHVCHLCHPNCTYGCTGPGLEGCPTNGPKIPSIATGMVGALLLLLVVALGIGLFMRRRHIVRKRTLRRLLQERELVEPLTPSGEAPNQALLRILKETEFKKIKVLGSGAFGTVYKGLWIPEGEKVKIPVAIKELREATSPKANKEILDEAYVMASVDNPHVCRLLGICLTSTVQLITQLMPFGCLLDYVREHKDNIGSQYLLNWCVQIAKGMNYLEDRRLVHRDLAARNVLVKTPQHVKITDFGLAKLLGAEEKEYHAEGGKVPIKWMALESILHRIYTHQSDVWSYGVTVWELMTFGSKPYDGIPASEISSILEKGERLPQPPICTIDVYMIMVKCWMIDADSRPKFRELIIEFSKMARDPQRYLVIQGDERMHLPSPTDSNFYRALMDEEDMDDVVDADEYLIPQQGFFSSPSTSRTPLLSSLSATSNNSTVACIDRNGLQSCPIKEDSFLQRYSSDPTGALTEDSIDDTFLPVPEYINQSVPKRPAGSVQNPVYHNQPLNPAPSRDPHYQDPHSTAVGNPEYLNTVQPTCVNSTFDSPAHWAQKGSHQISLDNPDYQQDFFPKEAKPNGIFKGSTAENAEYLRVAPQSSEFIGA

[9] = biological target: Epidermal growth factor receptor (Homo sapiens) (UniProt P00533); assay: Inhibition of EGFR signaling in human HCT116 cells assessed as effect on CDK4 expression at 20 uM after 24 hrs by Western blot analysis; format: cell-based; details: HCT-116
[10] = biological target: Epidermal growth factor receptor (Homo sapiens) (UniProt P00533); assay: Inhibition of EGFR signaling in human HCT116 cells assessed as inhibition of Rb expression at 20 uM after 24 hrs by Western blot analysis; format: cell-based; details: HCT-116
[11] = biological target: Epidermal growth factor receptor (Homo sapiens) (UniProt P00533); assay: Inhibition of EGFR signaling in human HCT116 cells assessed as inhibition of cyclin E1 expression at 20 uM after 24 hrs by Western blot analysis; format: cell-based; details: HCT-116
[12] = biological target: Epidermal growth factor receptor (Homo sapiens) (UniProt P00533); assay: Inhibition of EGFR signaling in human HCT116 cells assessed as inhibition of cyclin D1 expression at 20 uM after 24 hrs by Western blot analysis; format: cell-based; details: HCT-116
[13] = biological target: Epidermal growth factor receptor (Homo sapiens) (UniProt P00533); assay: Inhibition of EGFR signaling in human HCT116 cells assessed as induction of p21 WAF-1/CIP-1 expression at 20 uM after 24 hrs by Western blot analysis relative to control; format: cell-based; details: HCT-116
HT-29 [14] = assay: Cell cycle arrest in human HT-29 cells assessed as increase in G2/M population at 20 uM after 24 hrs by flow cytometry relative to control; format: functional
Procedure, shortened: (§2)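 HCT116 or HT29 cells seeded at 4 × 10⁴ cells/ml in 6-well plates and left 24 h to attach, then exposed for 24 h in complete McCoy's 5A (5% FBS) with 0.1% DMSO final, at 5, 10 or 20 µM. Floating and trypsinized cells were pooled, PBS-washed, fixed overnight in 70% ethanol at 4 °C and stained with PI/RNase for 15 min at room temperature. Flow DNA content gave G0/G1, S and G2/M fractions as fold of control, from three independent assays.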

HCT-116 [15] = assay: Cell cycle arrest in human HCT116 cells assessed as increase in G2/M population at 20 uM after 24 hrs by flow cytometry relative to control; format: functional; procedure, shortened: as §2
HCT-116 [16] = assay: Inhibition of EGFR protein expression in human HCT116 cells at 20 uM after 72 hrs by Western blot analysis; format: functional, cell-based
Procedure, shortened: (§3)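 HCT116 or HT29 seeded at 8 × 10⁴ cells/ml in 15 cm dishes for 24 h, then treated for 72 h at 20 µM or at 5, 10 and 20 µM. Whole-cell lysates were made in Tris-HCl/NaCl/Triton buffer with phosphatase and protease inhibitors (pH 7.5), sonicated and cleared at 10,000g; protein was measured by BCA. Blots were blocked in 5% milk/TBST and developed by ECL. P-EGFR(Tyr1068) and total EGFR bands were normalized to β-tubulin, as means of three experiments.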

HT-29 [17] = assay: Inhibition of EGFR protein expression in human HT-29 cells at 20 uM after 72 hrs by Western blot analysis; format: functional, cell-based; procedure, shortened: as §3
[18] = biological target: Epidermal growth factor receptor (Homo sapiens) (UniProt P00533); assay: Inhibition of EGFR phosphorylation at Tyr1068 residue in human HCT116 cells at 20 uM after 72 hrs by Western blot analysis; format: cell-based; details: HCT-116; procedure, shortened: as §3
[19] = biological target: Epidermal growth factor receptor (Homo sapiens) (UniProt P00533); assay: Inhibition of EGFR phosphorylation at Tyr1068 residue in human HT-29 cells at 20 uM after 72 hrs by Western blot analysis; format: cell-based; procedure, shortened: as §3
HT-29 [20] = assay: Cytotoxicity against human HT-29 cells assessed as growth inhibition after 48 hrs by resazurin assay; format: functional, cell-based; details: for IC50: HT-29, 48 h
Procedure, shortened: (§4)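 HCT116 or HT29 seeded at 2000 cells/well, grown 24 h, then given fresh complete McCoy's 5A (5% FBS, 0.1% DMSO final) containing serial compound concentrations for 48 h. Resazurin was added for 16 h and fluorescence read at ex 544/em 595 nm as a measure of living cells. IC50 was calculated by the Logit approach; values are mean ± SD.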

HCT-116 [21] = assay: Cytotoxicity against human HCT116 cells assessed as growth inhibition after 48 hrs by resazurin assay; format: functional, cell-based; details: for IC50: HCT-116, 48 h; procedure, shortened: as §4

inhibition [8]: inactive
inhibition [9]: inactive
inhibition [10]: inactive
inhibition [11]: inactive
inhibition [12]: inactive
fold change (FC) [13]: 20
inhibition [18]: inactive
inhibition [19]: inactive
SMILES: CCNc1nc(/C=C/c2ccc(OC)c(OC)c2)cc(/C=C/c2ccc(OC)c(OC)c2)n1
Ratio (HCT-116 [1]): 1.57
Activity (HCT-116 [2]): Active
Activity (HCT-116 [3]): Active
Activity (HCT-116 [4]): inactive
Activity (HCT-116 [5]): inactive
Activity (HCT-116 [6]): inactive
Activity (HCT-116 [7]): inactive
fold change (FC) (HT-29 [14]): 1.1
fold change (FC) (HCT-116 [15]): 1.03
inhibition (HCT-116 [16]): inactive
inhibition (HT-29 [17]): inactive
growth inhibition (GI) (HT-29 [20]): Dose-dependent effect
IC50 (HT-29 [20]): 38.5 µM
growth inhibition (GI) (HCT-116 [21]): Dose-dependent effect
IC50 (HCT-116 [21]): 46.4 µM

SMILES: CCCNc1nc(/C=C/c2ccc(OC)c(OC)c2)cc(/C=C/c2ccc(OC)c(OC)c2)n1
growth inhibition (GI) (HT-29 [20]): Dose-dependent effect
IC50 (HT-29 [20]): > 100 µM
growth inhibition (GI) (HCT-116 [21]): Dose-dependent effect
IC50 (HCT-116 [21]): 28 µM

SMILES: COc1cc(/C=C/c2cc(/C=C/c3cc(OC)c(OC)c(OC)c3)nc(NCCCO)n2)cc(OC)c1OC
growth inhibition (GI) (HT-29 [20]): Dose-dependent effect
IC50 (HT-29 [20]): 12.4 µM
growth inhibition (GI) (HCT-116 [21]): Dose-dependent effect
IC50 (HCT-116 [21]): 7.4 µM
